The values below come from ChEMBL document CHEMBL1137629, “Antiproliferative effect of dihydroxyacetone on Trypanosoma brucei bloodstream forms: cell cycle progression, subcellular alterations, and cell death” (Antimicrob Agents Chemother, 2007).

Assay [1] relates to Trypanosoma brucei. As to the kind of experiment: Induction of apoptosis-like programmed cell death in Trypanosoma brucei bloodstream form assessed as loss of mitochondrial-membrane potential at 100 nM after 24 hrs by TMRE staining. The class given is functional. Put shortly: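 T. brucei MITat 1.2 (EATRO 427) bloodstream forms were grown axenically at 37°C, 5% CO₂ and exposed to DHA for 24 h. Cells at 10⁶/ml were stained with 25 nM TMRE in culture medium for 30 min at 37°C and read at once by flow cytometry. Depolarization control: valinomycin 100 nM. Lower fluorescence signifies lost membrane potential.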

The test system of assay [2] is Trypanosoma brucei. Briefly: Trypanocidal activity against Trypanosoma brucei bloodstream form assessed as induction of autophagy at 5 uM after 24 hrs by transmission electron microscopy. The class given is functional, organism-based. Put shortly:
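Autophagy positive control. Bloodstream forms treated with 5 μM rapamycin (from a 50 mM ethanol stock), processed by glutaraldehyde/osmium fixation, uranyl acetate staining, resin embedding and sectioning for transmission electron microscopy.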

Calls of active or inactive are those of the source. The rule behind the calls is not given here.

`CC(C)[C@@H]1NC(=O)[C@H](C)OC(=O)[C@@H](C(C)C)NC(=O)[C@@H](C(C)C)OC(=O)[C@H](C(C)C)NC(=O)[C@H](C)OC(=O)[C@@H](C(C)C)NC(=O)[C@@H](C(C)C)OC(=O)[C@H](C(C)C)NC(=O)[C@H](C)OC(=O)[C@@H](C(C)C)NC(=O)[C@@H](C(C)C)OC1=O` [VALINOMYCIN]: the Activity in the assay on Trypanosoma brucei [1] turned out to be 97.3%.
`CO[C@H]1C[C@@H]2CC[C@@H](C)[C@@](O)(O2)C(=O)C(=O)N2CCCC[C@H]2C(=O)O[C@H]([C@H](C)C[C@@H]2CC[C@@H](O)[C@H](OC)C2)CC(=O)[C@H](C)/C=C(\C)[C@@H](O)[C@@H](OC)C(=O)[C@H](C)C[C@H](C)/C=C/C=C/C=C/1C`: the result in the assay on Trypanosoma brucei [2] was Active.
